# Activity calls are given as the source filed them. No cut-off for these calls is given here.
# Assays:
# Rattus norvegicus [1] = assay: Hypoglycemic activity in 18 to 24 hrs-fasted rat assessed as reduction in blood glucose at 5 mg/kg, ip measured after 1 hr relative to saline-treated control; assay type: functional; design: scale not given: the % may be the effect or the level left; conditions: route intraperitoneal
# Method in brief: (§1)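 Unanesthetized male Charles River rats (200–250 g), fasted 18–24 h, in groups of five or six. Single ip dose. Tail-vein blood drawn before dosing and 1 h after. Glucose measured by ferricyanide reduction micromethod on an autoanalyzer. Value is the percent fall in blood glucose at 1 h versus a saline-treated control group. Significance levels are p < 0.05, 0.01 and 0.001.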
# Rattus norvegicus [2] = assay: Hypoglycemic activity in 18 to 24 hrs-fasted rat assessed as reduction in blood glucose at 15 mg/kg, ip measured after 1 hr relative to saline-treated control; assay type: functional; design: scale not given: the % may be the effect or the level left; conditions: route intraperitoneal; method in brief: as §1
# Rattus norvegicus [3] = assay: Hypoglycemic activity in 18 to 24 hrs-fasted rat assessed as reduction in blood glucose at 1 mg/kg, ip measured after 1 hr relative to saline-treated control; assay type: functional; design: scale not given: the % may be the effect or the level left; conditions: route intraperitoneal; method in brief: as §1
# Rattus norvegicus [4] = assay: Hypoglycemic activity in 18 to 24 hrs-fasted rat assessed as reduction in blood glucose at 0.5 mg/kg, ip measured after 1 hr relative to saline-treated control; assay type: functional, organism-based; design: dose 0.5 mg/kg; method in brief: as §1
Compound,Activity (Rattus norvegicus [1]) [%],also measured
O=C(NC[C@@H]1C[C@@H]2C=C[C@@H]1C2)NS(=O)(=O)N1CCC(CCNC(=O)c2cccc3c2OCCO3)CC1,11,Activity (Rattus norvegicus [2]): 40%
Cn1cc(C(=O)NCCC2CCN(S(=O)(=O)NC(=O)NC[C@@H]3C[C@@H]4C=C[C@@H]3C4)CC2)c(=O)n(C)c1=O (relative stereo),23,Activity (Rattus norvegicus [3]): 12%; Activity (Rattus norvegicus [2]): 32%
COc1ncccc1C(=O)NCCC1CCN(S(=O)(=O)NC(=O)NCC2CCCO2)CC1 (centres undefined),16,
Cc1ncsc1C(=O)NCCC1CCN(S(=O)(=O)NC(=O)NC[C@@H]2C[C@@H]3C=C[C@@H]2C3)CC1 (relative stereo),11,Activity (Rattus norvegicus [2]): 25%
COc1ccc(Cl)cc1C(=O)NCCC1CCN(S(=O)(=O)NC(=O)NN2CCCCCC2)CC1,36,
COc1ccc(Cl)cc1C(=O)NCC1CCN(S(=O)(=O)NC(=O)NC[C@@H]2C[C@@H]3C=C[C@@H]2C3)CC1 (relative stereo),15,
COc1ccc(NC(=O)NS(=O)(=O)N2CCC(CCNC(=O)c3cc(Cl)ccc3OC)CC2)cc1.O,27,
O=C(NC[C@@H]1C[C@@H]2C=C[C@@H]1C2)NS(=O)(=O)N1CCC(CCNC(=O)c2ccc3ccccc3n2)CC1 (relative stereo),21,
Cn1cc(C(=O)NCCC2CCN(S(=O)(=O)NC(=O)NC34CC5CC(CC(C5)C3)C4)CC2)c(=O)n(C)c1=O.O,27,
COc1ccc2nccc(C(=O)NCCC3CCN(S(=O)(=O)NC(=O)NC[C@@H]4C[C@@H]5C=C[C@@H]4C5)CC3)c2c1 (relative stereo),10,
COc1ccc(Cl)cc1C(=O)NCCC1CCN(S(=O)(=O)NC(=O)NC[C@@H]2C[C@@H]3C=C[C@@H]2C3)CC1 (relative stereo),37,Activity (Rattus norvegicus [3]): 27%
O.O=C(NC1CCCCC1)NS(=O)(=O)N1CCC(CCNC(=O)c2ccnc3ccccc23)CC1,16,
COc1ccc(Cl)cc1C(=O)NCC1CCN(S(=O)(=O)NC(=O)NC2CCCCC2)CC1.O,20,
COc1ccc(Cl)cc1C(=O)NCCC1CCN(S(=O)(=O)NC(=O)NC[C@@H]2C[C@@H]3CC[C@@H]2O3)CC1 (relative stereo),30,
COc1ccc2nccc(C(=O)NCCC3CCN(S(=O)(=O)NC(=O)NC4CCCCC4)CC3)c2c1.O,15,
O=C(NC1CCCCC1)NS(=O)(=O)N1CCC(CCNC(=O)c2ccc3c(c2)OCO3)CC1,,Activity (Rattus norvegicus [2]): 17%
CCCCCCNC(=O)NS(=O)(=O)N1CCC(CNC(=O)c2cc(Cl)ccc2OC)CC1,17,
O=C(NC[C@@H]1C[C@@H]2C=C[C@@H]1C2)NS(=O)(=O)N1CCC(CCNC(=O)c2cnsc2)CC1 (relative stereo),,Activity (Rattus norvegicus [2]): 14%
O=C(NC1CCCCC1)NS(=O)(=O)N1CCC(CCNC(=O)C(F)(F)F)CC1,13,
COc1ncccc1C(=O)NCCC1CCN(S(=O)(=O)NC(=O)NC2CCCCC2)CC1,33,Activity (Rattus norvegicus [3]): 22%; Activity (Rattus norvegicus [2]): 35%
COc1ccc(Cl)cc1C(=O)NCCC1CCN(S(=O)(=O)NC(=O)NC23CC4CC(CC(C4)C2)C3)CC1,29,
COc1ncccc1C(=O)NCCC1CCN(S(=O)(=O)NC(=O)NC[C@H]2C[C@@H]3CC[C@@H]2O3)CC1 (relative stereo),14,
CCOCCNC(=O)NS(=O)(=O)N1CCC(CCNC(=O)c2cccnc2OC)CC1,7,
Cc1ncccc1C(=O)NCCC1CCN(S(=O)(=O)NC(=O)NC2CCCCC2)CC1,16,
CCCn1cc(C(=O)NCCC2CCN(S(=O)(=O)NC(=O)NC[C@@H]3C[C@@H]4C=C[C@@H]3C4)CC2)c(=O)n(CC)c1=O.O (relative stereo),19,
COc1ccc(Cl)cc1C(=O)NCCC1CCN(S(=O)(=O)NC(=O)NC[C@H]2C[C@@H]3CC[C@@H]2O3)CC1.O (relative stereo),27,
Cn1cc(C(=O)NCCC2CCN(S(=O)(=O)NC(=O)NC3CCCCC3)CC2)c(=O)n(C)c1=O,,Activity (Rattus norvegicus [2]): 15%
O=C(NC1CCCCC1)NS(=O)(=O)N1CCC(CCNC(=O)c2cccc3c2OCCO3)CC1,34,Activity (Rattus norvegicus [2]): 42%
COc1ncccc1C(=O)NCCC1CCN(S(=O)(=O)NC(=O)NCC2CCCCO2)CC1 (centres undefined),12,
COc1ncc(Cl)cc1C(=O)NCCC1CCN(S(=O)(=O)NC(=O)NC[C@@H]2C[C@@H]3C=C[C@@H]2C3)CC1.O (relative stereo),,Activity (Rattus norvegicus [3]): 20%; Activity (Rattus norvegicus [4]): inactive
